Data on 2 compounds can be found in publication PMC11737066 (RSC Advances, 2025).

This data set can be described thus: Parallel artificial membrane permeability assay. The following applies: 24 h incubation at 37 °C; initial minus final donor and acceptor concentration. Format: in vitro ADME. Put shortly: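 Artificial membrane made of 1% (mass fraction) lecithin in dodecane, applied to hydrophobic PVDF filter donor wells. Test compound solution was added to the donor side, and the donor/acceptor sandwich was incubated 24 h at 37 °C. Donor and acceptor concentrations were taken from maximum absorbance (scan 190–400 nm). Membrane integrity was checked with brilliant cresyl blue and lucifer yellow.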

For the compound `CCCCCCCCCCCC[N+](C)(C)Cc1ccccc1.[Br-]` [BAB, dimethyldodecylbenzylammonium bromide], the “% of compound integrated in membrane” value is “≈ 97%”.

Consider `CCCCCCCCCCCCCCCC[n+]1ccccc1` [CPC, cetylpyridinium chloride], for which the “% of compound integrated in membrane” value is listed as “≈ 97%”.
